Data reported in ChEMBL document CHEMBL4138314, “Synthesis and Evaluation of N-Phenyl-3-sulfamoyl-benzamide Derivatives as Capsid Assembly Modulators Inhibiting Hepatitis B Virus (HBV)” (J Med Chem, 2018).
Values after ≈ are worked out from the molar mass of the structure shown. Active and inactive are the calls of the source. The calls are words filed in the database; no cut-off is given here.

How the values were obtained:
[1] = Cytotoxicity against human HepG2 cells after 4 days by resazurin assay; assay type: cell-based
[2] = molecular target: Core antigen (Hepatitis B virus) (UniProt Q03732); assay: Induction of HBV Maleimidyl BoDIPY-FL-labeled capsid Cp*150 mutant aggregation incubated for 30 mins measured every 10 secs for 30 mins by fluorescence quenching assay
Core antigen (Hepatitis B virus), sequence (Q03732 as listed by the source): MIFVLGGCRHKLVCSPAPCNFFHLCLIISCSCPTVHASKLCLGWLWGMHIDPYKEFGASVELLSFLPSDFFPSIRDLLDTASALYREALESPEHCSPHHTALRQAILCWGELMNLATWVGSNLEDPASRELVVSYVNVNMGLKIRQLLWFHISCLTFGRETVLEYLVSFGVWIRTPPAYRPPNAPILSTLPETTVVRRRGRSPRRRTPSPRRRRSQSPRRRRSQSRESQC

[3] = system: HBV genotype D; assay: Antiviral activity against HBV genotype D infected in human HepG2.2.15 cells assessed as inhibition of viral DNA level treated twice for 3 days measured after 6 days by real time PCR; assay type: functional, organism-based; details: for EC50: Hepatitis B virus; for Activity: hepatitis B virus genotype D
[4] = system: Hepatitis B virus; assay: Antiviral activity against Hepatitis B virus infected in human HepG2.117 cells assessed as inhibition of viral DNA level after 3 days by real time PCR; assay type: functional, organism-based; details: HepG2.117, 72 h
[5] = Drug metabolism in mouse liver microsomes at 1 uM after 15 mins by LC-MS/MS analysis; assay type: ADME, microsome; details: read-out: Drug metabolism
In short: (§1)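 Compound incubated 15 min with human or mouse liver microsomes; stability expressed as percent turnover (metabolised) at 15 min.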

[6] = Drug metabolism in human liver microsomes at 1 uM after 15 mins by LC-MS/MS analysis; assay type: ADME, microsome; details: read-out: Drug metabolism; in short: as §1
[7] = system: Hepatitis B virus; assay: Induction of HBV capsid core protein CP149 aggregation assessed as ratio between area under the curve for observed amount of core dimer and area under the curve for aggregated core protein at 20 uM after 24 hrs by size exclusion chromatographic analysis
In short: (§2)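 Recombinant HBV core assembly domain (aa 1–149, Cp149) was incubated with compound at 20 µM for 24 h, with a no-compound control run in parallel. Size exclusion chromatography gave the ratio of Cp149 dimer AUC to aggregated Cp149 AUC.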

[8] = Kinetic solubility of the compound at pH 7.4 after 4 hrs by UPLC-UV analysis; assay type: physicochemical; details: buffer, read-out: Kinetic_solubility
[9] = Cytotoxicity against human HepG2 cells after 4 to 6 days by resazurin assay; assay type: cell-based; details: HepG2 cells
[10] = system: Hepatitis B virus; assay: Induction of HBV capsid core protein CP149 aggregation assessed as large aberrant structure formation at 20 uM after 24 hrs by size exclusion chromatographic analysis; in short: as §2
[11] = Cytotoxicity against human HepG2 cells after 6 days by resazurin assay; assay type: cell-based

SMILES | CC50 at 96 h [1] [µM] | Activity [2] | EC50 [3] [µM] | EC50 [4] [µM] | metabolised at 0.25 h, 1 µM [5] [%] | metabolised at 0.25 h, 1 µM [6] [%] | Ratio [7] | solubility kinetic at 4 h [8] [µM] | CC50 [9] [µM] | Activity [10] | Activity [3] | CC50 at 144 h [11] [µM]
CN1CCN(S(=O)(=O)c2cccc(C(=O)Nc3ccc(F)cc3)c2)CC1 | > 100 | Active | 26.5 | 11.1 | 84 | 53 | 6.3 | > 100 |  |  |  | 
Cc1cc(NC(=O)c2cccc(S(=O)(=O)NC3(C)COC3)c2)c(C)cc1F |  |  | 3.06 | 1.91 | 78 | 1 |  | > 100 | > 25 |  |  | 
CC(C)NS(=O)(=O)c1cccc(C(=O)Nc2ccc(F)c(C(C)C)c2)c1 |  |  | 1.4 | 2.79 | 96 | 31 |  | 13 (≈ 4.92 µg/mL) | 29.8 |  |  | 
Cc1c(NC(=O)c2cccc(S(=O)(=O)N[C@H]3CCOC3)c2)ccc(F)c1F |  |  | 3.63 | 1.91 | 68 | 37 |  | > 100 | > 25 |  |  | 
O=C(Nc1nccs1)c1cc(S(=O)(=O)NC2CCCCC2)ccc1F | > 25 | inactive | 29.3 | > 25 | 100 | 85 | 9.7 | > 100 |  |  |  | 
O=C(Nc1cccc2ccccc12)c1cc(S(=O)(=O)NC2CCCCC2)ccc1F | > 25 | inactive | 15.6 | > 25 | 100 | 94 |  | 12 (≈ 5.12 µg/mL) |  |  |  | 
O=C(Nc1ccncc1)c1cc(S(=O)(=O)NC2CCCCC2)ccc1F | > 25 | inactive | 5.3 | 16.3 | 75 | 68 | 6 | > 100 |  |  |  | 
Cc1c(F)ccc(NC(=O)c2cccc(S(=O)(=O)N[C@H]3CCOC3)c2)c1F |  |  | 0.29 | 0.78 | 66 | 25 |  | > 100 | > 25 |  |  | 
O=C(Nc1ccc(F)cc1)c1ccc(Cl)c(S(=O)(=O)N2CCCCCC2)c1 |  | Active | 0.66 |  | 100 | 98 | 0.01 | 1 (≈ 0.411 µg/mL) |  | inactive | Dose-dependent effect | 17
COc1cc(NC(=O)c2cccc(S(=O)(=O)N[C@H]3CCOC3)c2)ccc1F |  |  | 2.33 | 2.66 | 35 | 20 |  | > 100 | > 25 |  |  | 
CC(C)NS(=O)(=O)c1cccc(C(=O)Nc2ccc(F)c(C3CC3)c2)c1 |  |  | 0.32 | 0.91 | 61 | 27 |  | 31 (≈ 11.7 µg/mL) | 35.2 |  |  | 
N#Cc1cc(NC(=O)c2cccc(S(=O)(=O)N[C@H]3CCOC3)c2)ccc1F |  |  | 0.81 | 0.98 | 27 | 13 |  | > 100 | > 50 |  |  | 
CCc1cc(NC(=O)c2cccc(S(=O)(=O)NC(C)C)c2)ccc1F |  |  | 0.31 | 2.59 | 88 | 31 |  | 15 (≈ 5.47 µg/mL) | 28.5 |  |  | 
O=C(Nc1ccc(F)c(F)c1)c1cccc(S(=O)(=O)NC2CCCC2)c1 | > 25 | Active | 0.093 | 0.36 | 86 | 45 |  | 46 (≈ 17.5 µg/mL) |  |  |  | 
Cc1ccccc1NC(=O)c1cccc(S(=O)(=O)NC2CCCCC2)c1 |  |  | 4.18 |  |  | 86 |  |  |  |  |  | > 25
Cc1c(F)ccc(NC(=O)c2cccc(S(=O)(=O)NC3(C)COC3)c2)c1C |  |  | 2.74 | 1.65 | 77 | 0 |  | > 100 | > 25 |  |  | 
O=C(Nc1ccc(F)c(F)c1)c1cccc(S(=O)(=O)N[C@H]2CCOC2)c1 |  |  | 0.38 | 0.51 | 42 | 5 |  | > 100 | > 50 |  |  | 

SMILES | CC50 at 96 h [1] [µM] | Activity [2] | EC50 [3] [µM] | EC50 [4] [µM] | metabolised at 0.25 h, 1 µM [5] [%] | metabolised at 0.25 h, 1 µM [6] [%] | Ratio [7] | solubility kinetic at 4 h [8] [µM] | CC50 [9] [µM] | Activity [10] | Activity [3] | CC50 at 144 h [11] [µM]
CCN(CC)S(=O)(=O)c1ccc(Cl)c(C(=O)Nc2ccccc2)c1 |  |  | 1.04 |  |  | 80 | 0.7 |  |  | inactive | Dose-dependent effect | > 25
O=C(Nc1ccc(F)cc1)c1cccc(S(=O)(=O)N2CCOCC2)c1 | > 100 |  | 8.49 | 11 | 69 | 27 | 0.6 | > 100 |  |  |  | 
O=C(Nc1cc(F)cc(F)c1)c1cccc(S(=O)(=O)NC2CCCC2)c1 | > 25 | Active | 0.28 | 0.78 | 100 | 79 |  | 28 (≈ 10.7 µg/mL) |  |  |  | 
O=C(Nc1cccnc1)c1cc(S(=O)(=O)NC2CCCCC2)ccc1F | > 25 | inactive |  | 24.8 | 99 | 57 | 9.8 | > 100 |  |  |  | 
CN1CCC(NS(=O)(=O)c2cccc(C(=O)Nc3ccc(F)cc3)c2)CC1 | > 100 |  | 5.3 | 16 | 13 | 10 | 4.2 | 94 (≈ 36.8 µg/mL) |  |  |  | 
O=C(Nc1cccc(S(=O)(=O)NC2CCCCC2)c1)c1ccccc1 | > 25 |  | 9.6 | > 25 | 100 | 99 | 7 | 10 (≈ 3.58 µg/mL) |  |  |  | 
Cc1cc(NC(=O)c2cccc(S(=O)(=O)NC3CCCC3)c2)ccc1F | 48.2 | Active | 0.1 | 0.42 | 97 | 66 | 0.02 | 33 (≈ 12.4 µg/mL) |  |  |  | 
CN(C(=O)c1cccc(S(=O)(=O)NC2CCCC2)c1)c1ccc(F)cc1 | > 25 | inactive | 89.6 | > 25 | 100 | 100 |  | > 100 |  |  |  | 
O=C(Nc1ccc(F)cc1)c1cccc(NS(=O)(=O)C2CCCCC2)c1 | 33.6 |  | 1.1 | 2.2 | 91 | 46 | 0.3 | 86 (≈ 32.4 µg/mL) |  |  |  | 
Cc1cc(F)cc(NC(=O)c2cccc(S(=O)(=O)NC3CCCC3)c2)c1 | > 23 | Active | 0.11 | 1.51 | 100 | 74 |  | 11 (≈ 4.14 µg/mL) |  |  |  | 
Cc1cc(NC(=O)c2cccc(S(=O)(=O)NC(C)C)c2)ccc1F |  | Active | 0.07 | 0.15 | 80 | 26 |  | 41 (≈ 14.4 µg/mL) | 47.5 |  |  | 
CC1(NS(=O)(=O)c2cccc(C(=O)Nc3ccc(F)cc3)c2)COC1 | > 100 |  | 0.96 | 0.93 | 29 | 3 | 0.5 | > 100 |  |  |  | 
O=C(Nc1ccc(F)cc1)c1cccc(S(=O)(=O)NC2COC2)c1 | > 100 |  | 2.1 | 3.05 | 21 | 14 | 0.8 | > 100 |  |  |  | 
Cc1cc(NC(=O)c2cccc(S(=O)(=O)N[C@H]3CCOC3)c2)c(F)cc1F |  |  | 2.22 | 3.3 | 69 | 17 |  | > 100 | > 25 |  |  | 
O=C(Nc1ccccc1)c1ccc(F)c(S(=O)(=O)NC2CCCCC2)c1 |  |  | 2.23 |  |  | 100 |  |  |  |  | Dose-dependent effect | 16.4
O=C(Nc1ccc2ccccc2c1)c1cc(S(=O)(=O)NC2CCCCC2)ccc1F | 13 | inactive | 12.7 | > 25 | 56 | 36 | 7.5 | < 0.2 |  |  |  | 
